A word on the ED50: it is the midpoint of the dose-response relation. By IC50 is commonly meant the concentration that gives 50% inhibition. In general, Inhibition refers to how much of the control response was suppressed. The low end stands for a weak effect, the high end for a strong effect. A word on the half-life: it is the time needed for the level to fall by half in the phase considered. One may read the inhibition in vivo as the drop in the measured response relative to a control, in per cent. Read a low inhibition in vivo as little suppression. As usually defined, the Cmax is the maximum level reached in the sampled fluid or tissue. The bioavailability is dose-corrected exposure relative to a reference, in per cent.

Data set [1] is filed under the species Canis familiaris. Kind of data set: Inhibition of urinary LTE4 levels in dogs. Type of data set: functional, Canis lupus familiaris, Urine. The procedure, abridged:
(§1)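 Anesthetized dogs receiving iv infusion (µg/kg/min, dose-ranging). Baseline urinary LTE4 excretion measured over 5-7 h after infusion start; ex vivo LTB4 generation by whole blood stimulated with calcium ionophore A23187. ED50 in µg/kg/min.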

The species entered for data set [2] is Homo sapiens. Put plainly: Compound was evaluated for production of leukotriene B4 in human whole blood (HWB) activated with ionophore A-23187. Type of data set: functional. The essentials:
(§2)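 LTB4 generation triggered by Ca2+ ionophore A23187 in human peripheral blood polymorphonuclear leukocytes or in human whole blood; inhibitor potency expressed as IC50 (nM).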

For data set [3], the species on record is Rattus norvegicus. Kind of data set: Inhibition of LTB4 levels in rat pleural exudates. The format is functional. The procedure, abridged: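 Rat pleurisy: carrageenan injected into the pleural cavity, followed 16-20 h later by ionophore A23187; LTB4 measured in pleural exudate 6 h after oral dosing; ED50 derived.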
Data set [4] is described as follows: Compound was tested for inhibition of Ascaris -induced bronchoconstriction in squirrel monkeys. Type of data set: functional.
Data set [5] concerns Canis familiaris. Put plainly: Ex Vivo generation of LTB4 by whole blood stimulated with calcium ionophore A-23187 in anesthetized dogs. The format is functional, Canis lupus familiaris. The essentials:
as §1

Data set [6] is filed under the species Homo sapiens. Kind of data set: Compound was evaluated for production of leukotriene B4 in Ca+2 -ionophore -activated human polymorphonuclear (HPMN) leukocytes. The format is functional. The essentials:
as §2

Data set [7] is described as follows: Plasma half-life in rats in the presence of PEG 400/water(3:1). Type of data set: ADME, organism-based. Conditions: rat.
A short description of data set [8]: Plasma half-life in dogs in the presence of PEG 400/water(3:1). The format is ADME, organism-based, Canis lupus familiaris. The conditions noted are these: dog. The procedure, abridged: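 Dog PK: free base given iv in PEG-400/water (3:1); plasma levels followed and half-life estimated from the intravenous administration.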
Data set [9] concerns Rattus norvegicus. Kind of data set: compound was tested for inhibition of ovalbumin- induced dyspnea in inbred hyperreactive rats at 0.5 mg/kg. Type of data set: functional.
For data set [10], the target named is T1, Polyunsaturated fatty acid 5-lipoxygenase (Homo sapiens, UniProt P09917).
T1 sequence (P09917 whole entry): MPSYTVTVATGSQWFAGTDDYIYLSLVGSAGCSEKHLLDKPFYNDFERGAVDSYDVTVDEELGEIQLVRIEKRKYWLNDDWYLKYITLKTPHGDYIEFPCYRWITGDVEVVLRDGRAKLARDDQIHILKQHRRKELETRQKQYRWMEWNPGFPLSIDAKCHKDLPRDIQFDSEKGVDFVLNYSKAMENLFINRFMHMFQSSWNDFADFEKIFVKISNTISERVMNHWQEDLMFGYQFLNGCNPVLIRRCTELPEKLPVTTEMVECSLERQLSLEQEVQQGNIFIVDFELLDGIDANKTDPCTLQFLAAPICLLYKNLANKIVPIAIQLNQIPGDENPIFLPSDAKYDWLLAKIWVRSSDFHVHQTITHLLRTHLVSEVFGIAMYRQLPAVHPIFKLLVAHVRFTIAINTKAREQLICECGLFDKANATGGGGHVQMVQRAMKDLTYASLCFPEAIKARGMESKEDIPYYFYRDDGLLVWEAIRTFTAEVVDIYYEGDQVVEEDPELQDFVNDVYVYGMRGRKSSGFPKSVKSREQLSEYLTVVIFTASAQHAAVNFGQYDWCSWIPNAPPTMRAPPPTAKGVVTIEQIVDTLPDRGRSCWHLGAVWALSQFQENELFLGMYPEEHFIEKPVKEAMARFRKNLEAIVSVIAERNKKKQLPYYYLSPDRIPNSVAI
Kind of data set: Inhibition of oxidation of arachidonic acid by human 5-Lipoxygenase using spectrophotometric assay. The format is functional. The essentials: (§3)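 Soluble extracts of Sf9 insect cells overexpressing human 5-LO; arachidonic acid oxidation followed spectrophotometrically as 5-H(P)ETE production; IC50 values.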

Data set [11] concerns Ovis aries. Kind of data set: Compound was tested for inhibition of Ascaris -induced bronchoconstriction in sheep at 2.5 ug/kg intravenous administration. Type of data set: functional. The procedure, abridged:
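Conscious allergic sheep (n = 4) received an iv bolus of 0.2 mg/kg and then a constant iv infusion of 2.5 µg/kg/min before Ascaris antigen challenge. Percent inhibition was scored separately for the early-phase and late-phase bronchoconstriction.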

Data set [12] deals with T1, Polyunsaturated fatty acid 5-lipoxygenase. Put plainly: Compound was evaluated for the potency to inhibit oxidation of arachidonic acid by human recombinant 5-Lipoxygenase using a spectrophotometric assay. The format is functional. The procedure, abridged: as §3
The nature of data set [13]: Maximum concentration of unchanged drug in rat plasma in the period 0-24 hr after dosing. The format is ADME, organism-based. The procedure, abridged: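 Rats dosed orally as HCl salt in 0.5% methocel suspension (10 mL/kg); jugular blood drawn before dosing and 0.5, 1, 2, 4, 6, 8, 10, 24 h after. Plasma deproteinized with equal volume acetonitrile; parent drug measured by reverse-phase HPLC peak area against standard curves from spiked rat plasma.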

The nature of data set [14]: Bioavailability in rat (Sprague-Dawley) (male). The format is ADME, organism-based. Conditions: in vivo. The essentials: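 Oral dosing as HCl salt in 0.5% methocel suspension at 20 mg/kg (10 mL/kg); iv dosing of free base in PEG-400/water (3:1) at 5 mg/kg into jugular vein. Serial jugular blood to 24 h; plasma protein precipitated with acetonitrile, parent quantified by reverse-phase HPLC against spiked-plasma standards. F = (AUCpo × dose_iv)/(AUCiv × dose_po) × 100, over 0-24 h.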

For the compound `N#Cc1cc(-c2ccoc2)c2ccc(OCc3cccc(C4(O)CC5COC(C4)O5)n3)cc2c1` (stereo not given), the ED50 in data set [1] amounted to 0.23 µg/min/kg; in data set [3], 0.3 mg/kg; in [5], 0.45 µg/min/kg. The figures for the concentration for half-maximal inhibition (IC50) in [2], in data set [6] and in data set [10] were 42 nM, 1.6 nM and 20 nM, respectively. In addition, the Inhibition in data set [4] worked out at 53%. Also, the half-life in [7] is 5 h; in [8], 16 h. Also, 0.5 mg/kg produced 60% inhibition in vivo in data set [9]. The inhibition in vivo at 0.0025 mg/kg in data set [11] was found to be 50%.
For `N#Cc1cc(-c2ccoc2)c2ccc(OCc3cncc(C4(O)CCOCC4)c3)cc2c1`, the IC50 in data set [2] was 100 nM; in [6], 10 nM; in [10], 100 nM.
With `N#Cc1cc(-c2ccoc2)c2ccc(OCc3csc(C4(O)CCOCC4)n3)cc2c1`, the IC50 was 300 nM in [2], 9 nM in data set [6] and 160 nM in [10].
As to `N#Cc1cc(-c2ccoc2)c2ccc(OCc3ccc4ccc(C5(O)CCOCC5)cc4n3)cc2c1`, the IC50 in data set [6] was 44 nM; in data set [10], 1000 nM.
For `N#Cc1cc(-c2ccoc2)c2ccc(COc3cccc(C4(O)CC5COC(C4)O5)n3)cc2c1` (stereo not given), the half-inhibitory concentration (IC50) was found to be 67 nM in data set [2], 3.1 nM in data set [6] and 80 nM in data set [10].
With `N#Cc1cc(-c2ccoc2)c2ccc(OCc3ccnc(C4(O)CCOCC4)c3)cc2c1`, the 50% inhibitory concentration (IC50) in [2] was 250 nM; in data set [12] it was 350 nM; in data set [6], 5 nM.
For `N#Cc1cc(-c2ccoc2)c2ccc(OCc3cccc(C4(O)CCOCC4)n3)cc2c1`, the IC50 in data set [2] came to 30 nM; in [12], 15 nM; in data set [6] it was 0.6 nM.
As for `N#Cc1cc(-c2ccoc2)c2ccc(OCc3cccc(C4(O)CCOCC4)c3)cc2c1`, the concentration in data set [13] peaked (Cmax) at 1000 nM. For the same compound, in data set [14], the bioavailability was under 5%.
Regarding `N#Cc1cc(-c2ccoc2)c2ccc(OCc3cc(C4(O)CCOCC4)ccn3)cc2c1`, the IC50 in data set [2] came out at 50 nM; in data set [6] it was 3.5 nM; in [10] it was 70 nM.
`CC(C)(C)Sc1c(CC(C)(C)C(=O)O)n(Cc2ccc(Cl)cc2)c2ccc(OCc3ccc4ccccc4n3)cc12` [QUIFLAPON]: the ED50 in data set [1] came to 1 µg/min/kg; in [3] it was 0.15 mg/kg; in [5], 0.5 µg/min/kg. In addition, in data set [4], the Inhibition was found to be 71%. Further, the inhibition in vivo at 0.5 mg/kg in data set [9] worked out at 56%. The compound further yielded an inhibition in vivo at 0.0025 mg/kg in [11] of over 75%.
Turning to `CC(c1cc2ccccc2s1)N(O)C(N)=O` (stereo not given) [ZILEUTON], the IC50 in data set [2] amounted to 2000 nM.

Values taken from ChEMBL document CHEMBL1130137, “Substituted (pyridylmethoxy)naphthalenes as potent and orally active 5-lipoxygenase inhibitors; synthesis, biological profile, and pharmacokinetics of L-739,010” (J Med Chem, 1997).
